Test results as given in ChEMBL document CHEMBL1949521, “Discovery of CC-930, an orally active anti-fibrotic JNK inhibitor” (Bioorg Med Chem Lett, 2012).

What was measured:
[1] = Clearance in rat at 2 mg/kg, iv; assay type: ADME, organism-based; parameters: dose 2 mg/kg, route intravenous; conditions: in vivo
Method in brief: (§1)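 Rats dosed intravenously at 2 mg/kg in a solution of 5% DMA and 30% PEG 400.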

[2] = Oral bioavailability in rat; assay type: ADME, organism-based; conditions: in vivo
[3] = AUC in rat at 10 mg/kg, po; assay type: ADME, organism-based; parameters: dose 10 mg/kg, route oral; conditions: plasma
Method in brief: (§2)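 Oral dose of 10 mg/kg given as a suspension in aqueous 0.5% CMC/0.25% Tween 80. Plasma AUC, Cmax and Tmax were taken from the oral arm. Bioavailability was derived against the intravenous arm in the same species.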

[4] = target: Mitogen-activated protein kinase 14 (Homo sapiens, UniProt Q16539); experiment: Inhibition of p38alpha using myelin basic protein as substrate preincubated for 15 mins prior ATP addition measured after 60 mins by scintillation counting
Chain of Mitogen-activated protein kinase 14 (Q16539 whole entry): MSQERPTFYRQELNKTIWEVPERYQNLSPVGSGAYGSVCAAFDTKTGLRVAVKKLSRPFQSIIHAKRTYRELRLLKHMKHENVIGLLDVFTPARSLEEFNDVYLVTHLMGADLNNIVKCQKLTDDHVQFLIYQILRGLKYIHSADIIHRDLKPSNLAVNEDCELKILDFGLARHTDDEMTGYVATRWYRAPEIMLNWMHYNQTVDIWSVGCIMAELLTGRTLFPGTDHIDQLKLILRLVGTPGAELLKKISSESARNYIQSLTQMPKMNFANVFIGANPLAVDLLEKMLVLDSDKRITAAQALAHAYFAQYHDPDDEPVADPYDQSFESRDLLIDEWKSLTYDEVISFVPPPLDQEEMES

[5] = target: Mitogen-activated protein kinase 8 (Homo sapiens, UniProt P45983); experiment: Inhibition of hexa-His-tagged JNK1 expressed in baculoviral system using GST-tagged c-Jun as substrate preincubated for 15 mins prior ATP addition measured after 60 mins by scintillation counting
Chain of Mitogen-activated protein kinase 8 (P45983 whole entry): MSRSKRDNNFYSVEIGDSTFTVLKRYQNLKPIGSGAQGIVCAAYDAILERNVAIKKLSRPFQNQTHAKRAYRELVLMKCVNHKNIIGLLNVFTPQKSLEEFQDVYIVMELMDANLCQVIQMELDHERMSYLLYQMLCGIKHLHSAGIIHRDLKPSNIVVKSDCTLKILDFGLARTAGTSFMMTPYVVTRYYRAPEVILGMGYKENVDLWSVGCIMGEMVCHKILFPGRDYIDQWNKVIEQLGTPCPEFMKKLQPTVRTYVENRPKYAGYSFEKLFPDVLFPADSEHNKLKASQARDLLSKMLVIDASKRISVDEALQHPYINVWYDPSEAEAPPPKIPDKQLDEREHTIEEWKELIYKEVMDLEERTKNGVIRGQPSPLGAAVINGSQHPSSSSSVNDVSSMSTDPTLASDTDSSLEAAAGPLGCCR

[6] = target: c-Jun N-terminal kinase, JNK (Homo sapiens, UniProt P45983+P53779+P45984); experiment: Inhibition of JNK-mediated GST tagged c-Jun phosphorylation in human Jurkat T cells compound treated for 30 mins prior anisomycin stimulation measured after 40 mins by fluorescence spectrophotometry; assay type: cell-based
[7] = AUC in po dosed rat; assay type: ADME, organism-based; conditions: plasma
Rattus norvegicus = experiment: Antiinflammatory activity in CD rat assessed as inhibition of LPS-stimulated TNFalpha production at 30 mg/kg, po administered 1 hr prior LPS challenge measured after 90 mins by ELISA; assay type: functional
Method in brief: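 Acute PK-PD model in rats: compound given by oral gavage at 10 or 30 mg/kg, then lipopolysaccharide injected, and plasma TNF-alpha release measured.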

[8] = Oral bioavailability in dog at 10 mg/kg; assay type: ADME, organism-based, Canis lupus familiaris; conditions: in vivo; method in brief: as §2
[9] = target: Mitogen-activated protein kinase 9 (Homo sapiens, UniProt P45984); experiment: Inhibition of hexa-His-tagged JNK2 expressed in baculoviral system using GST-tagged cJun as substrate preincubated for 15 mins prior ATP addition measured after 60 mins by scintillation counting
Chain of Mitogen-activated protein kinase 9 (P45984 whole entry): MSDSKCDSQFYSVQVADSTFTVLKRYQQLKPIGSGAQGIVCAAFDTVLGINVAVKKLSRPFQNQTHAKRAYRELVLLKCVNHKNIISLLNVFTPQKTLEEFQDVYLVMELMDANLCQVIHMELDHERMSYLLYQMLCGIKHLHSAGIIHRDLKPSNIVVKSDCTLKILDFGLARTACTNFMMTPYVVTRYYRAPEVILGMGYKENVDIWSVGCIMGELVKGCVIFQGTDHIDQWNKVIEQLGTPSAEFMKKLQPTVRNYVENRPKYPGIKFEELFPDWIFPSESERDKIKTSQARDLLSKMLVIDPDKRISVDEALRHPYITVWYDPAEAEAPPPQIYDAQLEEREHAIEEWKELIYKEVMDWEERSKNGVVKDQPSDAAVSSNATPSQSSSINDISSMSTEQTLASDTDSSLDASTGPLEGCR

[10] = target: Mitogen-activated protein kinase 10 (Homo sapiens, UniProt P53779); experiment: Inhibition of hexa-His-tagged JNK3 expressed in baculoviral system using GST-tagged cJun as substrate preincubated for 15 mins prior ATP addition measured after 60 mins by scintillation counting
Chain of Mitogen-activated protein kinase 10 (P53779 whole entry): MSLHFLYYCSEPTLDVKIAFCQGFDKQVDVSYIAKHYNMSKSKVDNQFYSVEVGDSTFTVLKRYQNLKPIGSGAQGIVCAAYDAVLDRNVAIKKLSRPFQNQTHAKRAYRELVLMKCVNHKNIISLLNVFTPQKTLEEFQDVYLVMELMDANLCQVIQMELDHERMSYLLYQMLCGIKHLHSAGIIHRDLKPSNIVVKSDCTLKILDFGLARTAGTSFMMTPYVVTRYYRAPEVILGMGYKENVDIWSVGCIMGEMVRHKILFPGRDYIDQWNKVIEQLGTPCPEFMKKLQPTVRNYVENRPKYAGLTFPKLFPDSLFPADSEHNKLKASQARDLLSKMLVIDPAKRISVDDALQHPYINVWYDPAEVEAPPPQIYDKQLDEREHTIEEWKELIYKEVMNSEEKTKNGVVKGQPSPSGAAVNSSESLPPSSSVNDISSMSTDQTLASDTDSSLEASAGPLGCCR

[11] = Clearance in dog at 1 mg/kg, iv; assay type: ADME, organism-based, Canis lupus familiaris; parameters: dose 1 mg/kg, route intravenous; conditions: in vivo
[12] = Clearance in cynomolgus monkey at 1 mg/kg, iv; assay type: ADME, organism-based, Macaca fascicularis; parameters: dose 1 mg/kg, route intravenous; conditions: in vivo
Method in brief: (§3)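 Intravenous dose of 1 mg/kg given to monkeys in a solution of 5% DMA and 95% isotonic citrate buffer (50 mM, pH 5.0).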

[13] = Volume of distribution at steady state in rat at 2 mg/kg, iv; assay type: ADME, organism-based; parameters: dose 2 mg/kg, route intravenous; conditions: in vivo, read-out: Vdss; method in brief: as §1
[14] = Volume of distribution at steady state in dog at 1 mg/kg, iv; assay type: ADME, organism-based, Canis lupus familiaris; parameters: dose 1 mg/kg, route intravenous; conditions: in vivo, read-out: Vdss
[15] = Volume of distribution at steady state in cynomolgus monkey at 1 mg/kg, iv; assay type: ADME, organism-based, Macaca fascicularis; parameters: dose 1 mg/kg, route intravenous; conditions: in vivo, read-out: Vdss; method in brief: as §3
[16] = AUC in rat at 2 mg/kg, iv; assay type: ADME, organism-based; parameters: dose 2 mg/kg, route intravenous; conditions: plasma; method in brief: as §1
[17] = AUC in dog at 1 mg/kg, iv; assay type: ADME, organism-based, Canis lupus familiaris, Plasma; parameters: dose 1 mg/kg, route intravenous; conditions: plasma
[18] = AUC in cynomolgus monkey at 1 mg/kg, iv; assay type: ADME, organism-based, Macaca fascicularis; parameters: dose 1 mg/kg, route intravenous; conditions: plasma; method in brief: as §3
[19] = Mean residence time in rat at 2 mg/kg, iv; assay type: ADME, organism-based; parameters: dose 2 mg/kg, route intravenous; conditions: in vivo; method in brief: as §1
[20] = Mean residence time in dog at 1 mg/kg, iv; assay type: ADME, organism-based, Canis lupus familiaris; parameters: dose 1 mg/kg, route intravenous; conditions: in vivo
[21] = Mean residence time in cynomolgus monkey at 1 mg/kg, iv; assay type: ADME, organism-based, Macaca fascicularis; parameters: dose 1 mg/kg, route intravenous; conditions: in vivo; method in brief: as §3
[22] = Cmax in rat at 10 mg/kg, po; assay type: ADME, organism-based; parameters: dose 10 mg/kg, route oral; conditions: in vivo; method in brief: as §2
[23] = Cmax in dog at 10 mg/kg, po; assay type: ADME, organism-based, Canis lupus familiaris; parameters: dose 10 mg/kg, route oral; conditions: in vivo; method in brief: as §2
[24] = Cmax in cynomolgus monkey at 10 mg/kg, po; assay type: ADME, organism-based, Macaca fascicularis; parameters: dose 10 mg/kg, route oral; conditions: in vivo; method in brief: as §2
[25] = Tmax in rat at 10 mg/kg, po; assay type: ADME, organism-based; parameters: dose 10 mg/kg, route oral; conditions: in vivo; method in brief: as §2
[26] = Tmax in dog at 10 mg/kg, po; assay type: ADME, organism-based, Canis lupus familiaris; parameters: dose 10 mg/kg, route oral; conditions: in vivo; method in brief: as §2
[27] = Tmax in cynomolgus monkey at 10 mg/kg, po; assay type: ADME, organism-based, Macaca fascicularis; parameters: dose 10 mg/kg, route oral; conditions: in vivo; method in brief: as §2
[28] = Oral bioavailability in cynomolgus monkey at 10 mg/kg; assay type: ADME, organism-based, Macaca fascicularis; conditions: in vivo; method in brief: as §2
[29] = AUC in dog at 10 mg/kg, po; assay type: ADME, organism-based, Canis lupus familiaris, Plasma; parameters: dose 10 mg/kg, route oral; conditions: plasma; method in brief: as §2
[30] = AUC in cynomolgus monkey at 10 mg/kg, po; assay type: ADME, organism-based, Macaca fascicularis; parameters: dose 10 mg/kg, route oral; conditions: plasma; method in brief: as §2
[31] = Oral bioavailability in rat at 10 mg/kg; assay type: ADME, organism-based; conditions: in vivo; method in brief: as §2

## N[C@H]1CC[C@H](Nc2ncc3nc(Nc4ccc(F)cc4F)n(C4CCCC4)c3n2)CC1
[1]
  clearance: 66 mL/min/kg
[2]
  bioavailability: 8%
[3]
  AUC: 0.36 µM·h

## O[C@H]1CC[C@H](Nc2ncc3nc(Nc4c(F)cc(F)cc4F)n([C@@H]4CCOC4)c3n2)CC1
[4]
  IC50: > 3000 nM

## CC(C)Nc1ncc2nc(Nc3c(F)cc(F)cc3F)n([C@H]3CC[C@@H](C(=O)NC4CC4)CC3)c2n1
[5]
  IC50: 79 nM
[4]
  IC50: 6200 nM
[6]
  IC50: 0.2 µM
[1]
  clearance: 31 mL/min/kg
[7]
  AUC: 4.7 µM·h
[2]
  bioavailability: 42%
Rattus norvegicus
  inhibition in vivo at 30 mg/kg: 92%
[8]
  bioavailability: 20%

## CC(C)(O)[C@H]1CC[C@H](Nc2ncc3nc(Nc4ccc(F)cc4F)n(C4CCCC4)c3n2)CC1
[5]
  IC50: 170 nM
[4]
  IC50: 290 nM
[6]
  IC50: 1.8 µM

## CCO[C@H]1CC[C@H](Nc2ncc3nc(Nc4ccc(F)cc4F)n(C4CCOCC4)c3n2)CC1
[5]
  IC50: 540 nM
[4]
  IC50: > 3000 nM
[6]
  IC50: 1.6 µM

## CS(=O)(=O)N[C@H]1CC[C@H](Nc2ncc3nc(Nc4ccc(F)cc4F)n(C4CCOCC4)c3n2)CC1
[5]
  IC50: 880 nM
[4]
  IC50: 860 nM

## CNC(=O)[C@H]1CC[C@H](Nc2ncc3nc(Nc4c(F)cc(F)cc4F)n([C@H]4CCOC4)c3n2)CC1
[5]
  IC50: 51 nM
[9]
  IC50: 10 nM
[10]
  IC50: 7 nM
[4]
  IC50: 4200 nM
[6]
  IC50: 0.091 µM
[1]
  clearance: 39 mL/min/kg
[2]
  bioavailability: 33%
[3]
  AUC: 2.9 µM·h
[11]
  clearance: 24 mL/min/kg
[12]
  clearance: 7.1 mL/min/kg
[13]
  Vd: 2.5 L/kg
[14]
  Vd: 1.4 L/kg
[15]
  Vd: 0.8 L/kg
[16]
  AUC: 1.8 µM·h
[17]
  AUC: 1.4 µM·h
[18]
  AUC: 4.7 µM·h
[19]
  MRT: 1.1 h
[20]
  MRT: 1 h
[21]
  MRT: 1.8 h
[22]
  Cmax: 1200 nM
[23]
  Cmax: 860 nM
[24]
  Cmax: 11 µM
[25]
  Tmax: 42 min
[26]
  Tmax: 40.2 min
[27]
  Tmax: 49.8 min
[28]
  bioavailability: 48%
[29]
  AUC: 3.3 µM·h
[30]
  AUC: 23 µM·h
[31]
  bioavailability: 33%
[8]
  bioavailability: 24%

## CC(C)(O)[C@H]1CC[C@H](Nc2ncc3nc(Nc4ccc(F)cc4F)n(C4CCOCC4)c3n2)CC1
[5]
  IC50: 320 nM
[4]
  IC50: 980 nM
[6]
  IC50: 1.7 µM

## CC(C)Nc1ncc2nc(Nc3c(F)cc(F)cc3F)n([C@H]3CC[C@@H](C(N)=O)CC3)c2n1
[5]
  IC50: 120 nM
[4]
  IC50: 160 nM
[6]
  IC50: 0.2 µM
[1]
  clearance: 25 mL/min/kg
[7]
  AUC: 5 µM·h
[2]
  bioavailability: 32%
Rattus norvegicus
  inhibition in vivo at 30 mg/kg: 96%

## C[C@]1(O)CC[C@H](Nc2ncc3nc(Nc4ccc(F)cc4F)n(C4CCOCC4)c3n2)CC1
[5]
  IC50: 1200 nM
[4]
  IC50: > 3000 nM
[6]
  IC50: 2.5 µM

## Fc1ccc(Nc2nc3cnc(C4CCOCC4)nc3n2C2CCCC2)c(F)c1
[5]
  IC50: 900 nM
[4]
  IC50: 230 nM

## CC(C)Nc1ncc2nc(Nc3c(F)cc(F)cc3F)n([C@H]3CC[C@@H](C(=O)N4CCOCC4)CC3)c2n1
[5]
  IC50: 63 nM
[4]
  IC50: 6400 nM
[6]
  IC50: 0.23 µM
[1]
  clearance: 26 mL/min/kg
[7]
  AUC: 2.4 µM·h
[2]
  bioavailability: 20%
Rattus norvegicus
  inhibition in vivo at 30 mg/kg: 58%

## O[C@H]1CC[C@H](Nc2ncc3nc(Nc4ccc(F)cc4F)n(C4CCCC4)c3n2)CC1
[5]
  IC50: 120 nM
[4]
  IC50: 560 nM
[6]
  IC50: 0.44 µM
[1]
  clearance: 59 mL/min/kg
[2]
  bioavailability: 68%
[3]
  AUC: 2.7 µM·h

## CC(C)(O)[C@H]1CC[C@@H](c2ncc3nc(Nc4ccc(F)cc4F)n(C4CCOCC4)c3n2)C1
[5]
  IC50: 1300 nM
[4]
  IC50: > 3000 nM
[6]
  IC50: 1.7 µM

## O[C@H]1CC[C@H](Nc2ncc3nc(Nc4ccc(F)cc4F)n(C4CCOCC4)c3n2)CC1
[5]
  IC50: 390 nM
[4]
  IC50: 2700 nM
[6]
  IC50: 0.86 µM
[1]
  clearance: 21 mL/min/kg
[2]
  bioavailability: 70%
[3]
  AUC: 12 µM·h
